This is one part of a sample in which hits are shown more often than they occur.
L major viab: inhibitors of Leishmania major promastigote growth; inhibition, % at 10 µM; actives 9% (n = 200,000); Leishmania major promastigotes, resazurin fluorescence viability;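 also: promastigotes grown with compound for 44 hours at 28 °C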
PfGluPho inh: PfG6PD (Plasmodium falciparum) enzyme inhibition | PfGluPho enzyme, NADPH resazurin-diaphorase fluorescence | inhibition, % at 20 µM | actives 0.78% (n = 350,000) | AID 504690;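 active = inhibition reaching at least a set limit at 20 µM in the primary screen, cut at about 59% in these data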;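 also: 0% = DMSO wells with substrate and 100% = DMSO wells lacking glucose-6-phosphate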
Diaphorase act: activates diaphorase or chemically reduces, flagging diaphorase assay artifacts; Diaphorase/resazurin coupled assay, resorufin fluorescence, 16 min; stronger effect = higher value; 1 = vehicle wells, 0 = NADH-free wells; activation factor at 20 µM; actives 0.005% (n = 190,000); AID 1229;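 active = diaphorase activity raised at least twofold by the compound at 20 µM; inactive = activation factor below 2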
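Test system: Clostridium kluyveri diaphorase, purified enzyme. Buffer or medium: 50 mM HEPES pH 7.4 buffer plus MgCl2 and Tween 20. Also added: 0.114 mM NADH and 0.1 mM resazurin, final amounts. Dosing: compound 20 µM once, DMSO 1%. Schedule: 16 min enzyme reaction, ambient temperature. Detection: fluorescence of resorufin, 544 nm excitation, 590 nm emission.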
Diaph inh CS: inhibits diaphorase or chemically oxidizes, flagging diaphorase assay artifacts; diaphorase resazurin-to-resorufin fluorescence, NADH, 16 min; bacterial (C. kluyveri) enzyme, not human; inhibition, % at 20 µM; actives 0.69% (n = 190,000);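 active = primary screen inhibition at 20 µM above a set limit, cut at about 50% in these data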;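 also: plate controls were DMSO with full reaction for no effect and wells lacking NADH for full effect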
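Assay system – diaphorase enzyme from Clostridium kluyveri · Amount – diaphorase 0.14 U/mL (working solution) · Times – reaction incubation of 16 min at room temperature · Controls – No-NADH positive control and DMSO neutral control · Signal – resorufin fluorescence 544/590 nm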
G6PDH counter: counter-screen for G6PDH assay hits: L. mesenteroides G6PDH inhibition; Purified L. mesenteroides G6PDH, diaphorase/resazurin coupled fluorescence, 45 min; inhibition, % at 5 µM; actives 0.12% (n = 200,000); AID 1020
Redox H2O2 prof: compounds producing H2O2 with reducing agent – biochemical, NIH compound library profiling, artefact control for MLSCN library redox annotation, primary screen. DTT-dependent redox cycling H2O2, phenol red/HRP absorbance; 100% = 100 µM peroxide control, 0% = buffer. activation, % at 10 µM. actives 0.03% (n = 200,000). AID 878;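 active = activation of at least 50% relative to the plate's high and low controls in the primary single-dose screen; inactive = activation below 50%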;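 also: compound incubated with DTT at 0.8 mM final as the reducing agent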
Active calls of the source: *; x = no result shown. Rule as the data show it, unless noted: active = inhibition above about 50%; inactive = the rest.

SMILES | L major viab | PfGluPho inh | Diaphorase act | Diaph inh CS | G6PDH counter | Redox H2O2 prof
COCCNC(=S)Nc1ccc2nc(N3CCCC3)cc(C)c2c1 | 100* | 11 | 1 | 3 | -3 | 0
CC(C)(C)NCc1cccn1-c1sc2c(c1C#N)CCCC2 | 78* | -6 | 0.9 | 12 | 3 | 3
Nc1nnc(-c2ccc(Cl)c(Cl)c2)s1 | 5 | 27 | 0.9 | 11 | 4 | -2
COc1ccc(C2CC(c3ccc(Br)cc3)=NN2C(=O)CN2CCCC2)cc1 (stereo not given) | x | 9 | x | x | x | x
Fc1ccc(Cn2nnnc2CN2CCN(C3CCCCC3)CC2)cc1 | 86* | -4 | 0.9 | 14 | -2 | 0
O=C(CSc1nc(-c2cccs2)cc(C(F)(F)F)n1)NCCCn1ccnc1 | -1 | -6 | 1.1 | -10 | -1 | 1
O=C(CN1CC(=O)Oc2ccccc21)OCC(=O)c1ccc(Br)cc1 | -6 | -17 | x | x | x | 1
COc1cc(C(C)=O)ccc1OCC(=O)N(CCC1=CCCCC1)c1c(N)n(Cc2ccccc2)c(=O)[nH]c1=O | x | 2 | x | x | x | x
O=C1C2C3C=CC(CC3)C2C(=O)N1/N=C/c1ccc(O)c(O)c1 (stereo not given) | -6 | -20 | 0.7 | 32 | 6 | 0
COc1cc(CO)cc(Br)c1OCC(=O)Nc1cccc2ccccc12 | 1 | -3 | 0.9 | 10 | 0 | -1
O=C(/C=C/c1ccccc1)c1ccc(NC2=NCCCS2)cc1 | 100* | 9 | 1 | 2 | -7 | 5
COc1cc([N+](=O)[O-])ccc1NC(=O)CC1SC(=Nc2ccc(F)cc2)N(CCC2=CCCCC2)C1=O (stereo not given) | 34 | 14 | 0.8 | 17 | -16 | 1
O=C(Nc1cccc(NC(=O)c2sc3ccccc3c2Cl)c1)c1ccco1 | 81* | 23 | 1 | 3 | 7 | 0
O=C(c1ccccc1F)N1CCN(c2ccc([N+](=O)[O-])c3cccnc23)CC1 | 63* | 3 | 0.7 | 32 | 6 | -1
CCCN(Cc1ccccc1)C(=S)Nc1cccc(C(F)(F)F)c1 | 91* | 13 | 0.9 | 6 | -18 | 0
Cc1ccccc1OCc1n(CC(=O)OC2CC(C)CCC2C(C)C)c2ccccc2[n+]1C (stereo not given) | 101* | -4 | 1.2 | -24 | 2 | 1
COc1ccc(-c2cc(-c3ccccc3)n[nH]2)c(O)c1 | 48 | 24 | 0.8 | 20 | 14 | -1
CCOC(=O)c1c(C)[nH]c(C(=O)COC(=O)/C=C/c2ccc(O)c(OC)c2)c1C | 99* | 2 | 0.8 | 22 | 8 | 0
Cc1ccc(-c2nnc(Nc3ccccc3)c3ccccc23)cc1S(=O)(=O)NCC1CCCO1 (stereo not given) | 80* | 11 | 0.8 | 24 | 3 | 5
CNC(=S)N/N=C/C1=CCC2CC1C2(C)C (stereo not given) | 97* | 5 | 0.9 | 6 | -11 | -1
O=C(N/N=C1\CCCc2ccccc21)c1ccc([N+](=O)[O-])cc1 | 69* | -7 | 1 | -2 | -1 | 4
O=C(NCCc1ccc(Cl)cc1)c1cc2ccccn2n1 | x | 7 | x | x | x | x
OC(COc1ccc(CNCCc2ccc(C(F)(F)F)cc2)cc1)CN1CCCCC1 (stereo not given) | 100* | 3 | 1.2 | -22 | 14 | 1
O=C(COC(=O)C1CCC(=O)N1)Nc1ccccc1OC(F)F (stereo not given) | x | 5 | x | x | x | x
O=[N+]([O-])c1c(NCCO)cc(N2CCCCC2)c2nonc12 | 9 | 13 | 0.5 | 52* | 26 | 0
SMILES | L major viab | PfGluPho inh | Diaphorase act | Diaph inh CS | G6PDH counter | Redox H2O2 prof
Clc1ccc(CN2CCC(c3nc4ccc(Cl)cc4[nH]3)CC2)cc1 | 99* | 1 | 0.9 | 11 | 0 | -7
CN1/C(=C\C(=O)COC(=O)Cn2nnc(-c3ccccc3)n2)C(C)(C)c2ccccc21 | 90* | 20 | 0.8 | 20 | -3 | 1
COc1ccc(Cl)cc1NC(=O)NC1CCCCC1 | 100* | 13 | 0.9 | 10 | 2 | 0
OC(CNCCC1C=Nc2ccccc21)Cn1c2ccc(Cl)cc2c2cc(Cl)ccc21 (stereo not given) | 100* | 15 | 1.6 | -64 | 8 | 2
Cc1cc(N2CCN(C)CC2)nc2ccc(NC(=O)c3ccccc3F)cc12 | 42 | -22 | 1 | 1 | 7 | -1
O=C(CNC(=O)c1ccccc1Cl)N/N=C/c1ccc([N+](=O)[O-])s1 | 99* | 23 | 0.9 | 6 | -1 | 0
Cc1cccc(/C(N)=N/OC(=O)CCCc2ccccc2)c1 | x | 0 | x | x | x | x
Cc1ccsc1/C=N/NC(=O)c1nnn(-c2nonc2N)c1-c1ccccc1 | x | 29 | x | x | x | x
CCOCCCNC(=O)CCCOc1ccccc1 | -13 | 11 | 0.9 | 11 | 2 | 0
O=C(CNC(=O)c1cccs1)Nc1ccc2c(c1)OCCO2 | x | -15 | x | x | x | x
CN1CCN(c2ccc(S(=O)(=O)N3CCCCC3)cc2NC(=O)CSCc2ccccc2)CC1 | x | 16 | x | x | x | x
Nc1nc2ccccc2n1/N=C/c1ccc2c(c1)OCO2 | x | 36 | x | x | x | x
CCC(C)C(CO)NCCCn1cnc(C(=O)Nc2ccc(C)c(C)c2)n1 (stereo not given) | x | -5 | x | x | x | x
COc1ccc(/C=C/C(=O)OCC(=O)NCCc2ccccc2)c(OC)c1 | x | -1 | x | x | x | x
Cc1cc(C)n(S(=O)(=O)c2ccc(C)c(C)c2C)n1 | 31 | 5 | 0.9 | 12 | -4 | 2
Cc1cc(C)cc(NC(=O)CSc2ccc(-c3cccs3)nn2)c1 | 72* | 15 | 0.6 | 39 | -37 | 0
S=c1[nH]nc(COc2ccccc2)n1/N=C/C(Cl)=C/c1ccccc1 | 81* | 5 | 0.6 | 37 | 7 | 8
O=C(NCc1ccc(Cl)cc1)c1cccc2c1C(=O)N(CC1CCCO1)C2 (stereo not given) | x | 0 | x | x | x | x
COc1ccc(Nc2nc(-c3cccs3)nc3ccccc23)cc1 | 40 | 17 | 0.8 | 16 | 10 | 0
O=S(=O)(NC1=NCCC1)c1cccc(NS(=O)(=O)c2ccc(OC(F)(F)F)cc2)c1 | 54* | -32 | 0.9 | 8 | -11 | 0
Cc1cc(C)c(S(=O)(=O)c2ccc(Cl)cc2C)c(Cl)n1 | 100* | 43 | 0.8 | 16 | -1 | 1
O=[N+]([O-])c1ccc(/C=N/Nc2nc(N3CCCCC3)nc(N3CCCCC3)n2)o1 | 100* | 6 | 0.7 | 26 | 9 | 1
